The source made the active and inactive calls. The calls are words filed in the database; no cut-off is given here.
Experiments:
[1] = biological target: T1, Muscarinic acetylcholine receptor M1 (Rattus norvegicus, UniProt P08482); experiment: Allosteric modulation at rat M1 receptor expressed in CHO cells by calcium mobilization assay; format: functional, cell-based
T1 sequence (P08482 whole entry): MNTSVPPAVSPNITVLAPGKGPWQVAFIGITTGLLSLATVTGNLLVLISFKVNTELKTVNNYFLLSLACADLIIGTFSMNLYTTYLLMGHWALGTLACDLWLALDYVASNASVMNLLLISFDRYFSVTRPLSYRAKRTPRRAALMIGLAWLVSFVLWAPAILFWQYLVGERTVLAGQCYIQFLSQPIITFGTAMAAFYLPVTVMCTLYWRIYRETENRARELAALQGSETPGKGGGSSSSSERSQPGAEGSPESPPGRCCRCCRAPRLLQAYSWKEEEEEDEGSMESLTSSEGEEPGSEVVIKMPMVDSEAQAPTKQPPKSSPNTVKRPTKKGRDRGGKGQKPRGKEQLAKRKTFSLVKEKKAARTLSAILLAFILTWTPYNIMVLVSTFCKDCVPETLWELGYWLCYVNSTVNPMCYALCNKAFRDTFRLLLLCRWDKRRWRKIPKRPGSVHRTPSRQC

[2] = biological target: T2, Muscarinic acetylcholine receptor M1 (Rattus norvegicus) (UniProt P08482); experiment: Allosteric modulation at rat M1 receptor expressed in CHO cells by calcium mobilization assay relative to acetylcholine; format: functional, cell-based; set-up: concentration or dose not given beside the values
T2 sequence (whole entry): T1 sequence (P08482 whole entry)

[3] = Ratio of AUC in brain to plasma in rat at 10 mg/kg, ip after 1 hr; format: ADME, organism-based; set-up: dose 10 mg/kg, route intraperitoneal; conditions: brain and plasma
[4] = biological target: T2, Muscarinic acetylcholine receptor M1 (Rattus norvegicus); experiment: Agonist activity at rat M1 receptor expressed in CHO cells assessed as leftward shift in Ach response at 30 uM by calcium mobilization assay; format: functional, cell-based
[5] = biological target: T3, Muscarinic acetylcholine receptor M5 (Homo sapiens, UniProt P08912); experiment: Agonist activity at M5 receptor; format: functional
T3 sequence (P08912 whole entry): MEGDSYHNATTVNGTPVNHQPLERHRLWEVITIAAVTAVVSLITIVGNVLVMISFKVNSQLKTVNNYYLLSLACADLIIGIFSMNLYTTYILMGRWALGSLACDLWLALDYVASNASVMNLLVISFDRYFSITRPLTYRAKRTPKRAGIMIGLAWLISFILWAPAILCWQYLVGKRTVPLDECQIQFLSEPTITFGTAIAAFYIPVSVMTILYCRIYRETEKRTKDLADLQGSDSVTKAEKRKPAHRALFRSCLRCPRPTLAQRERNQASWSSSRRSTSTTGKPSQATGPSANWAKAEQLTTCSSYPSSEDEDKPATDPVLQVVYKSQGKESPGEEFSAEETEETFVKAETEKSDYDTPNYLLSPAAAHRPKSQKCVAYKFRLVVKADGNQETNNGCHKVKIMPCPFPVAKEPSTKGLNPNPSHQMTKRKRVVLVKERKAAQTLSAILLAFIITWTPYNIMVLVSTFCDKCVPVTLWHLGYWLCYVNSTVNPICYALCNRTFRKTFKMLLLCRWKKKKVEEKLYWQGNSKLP

[6] = biological target: T4, Muscarinic acetylcholine receptor M2 (Homo sapiens, UniProt P08172); experiment: Agonist activity at M2 receptor; format: functional
T4 sequence (P08172 whole entry): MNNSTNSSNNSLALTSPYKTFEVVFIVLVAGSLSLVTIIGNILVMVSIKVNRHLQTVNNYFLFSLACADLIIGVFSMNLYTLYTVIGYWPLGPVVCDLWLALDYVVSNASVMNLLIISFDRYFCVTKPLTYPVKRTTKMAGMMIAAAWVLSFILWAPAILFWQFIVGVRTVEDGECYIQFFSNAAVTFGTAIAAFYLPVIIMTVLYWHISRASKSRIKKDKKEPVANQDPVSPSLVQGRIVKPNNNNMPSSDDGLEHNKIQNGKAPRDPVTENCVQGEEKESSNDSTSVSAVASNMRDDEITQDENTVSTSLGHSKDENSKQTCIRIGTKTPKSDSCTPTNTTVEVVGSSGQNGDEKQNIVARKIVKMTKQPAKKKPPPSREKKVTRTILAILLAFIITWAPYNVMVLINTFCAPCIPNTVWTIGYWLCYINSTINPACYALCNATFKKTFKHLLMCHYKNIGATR

[7] = biological target: T5, Muscarinic acetylcholine receptor M3 (Homo sapiens, UniProt P20309); experiment: Agonist activity at M3 receptor; format: functional
Target sequence in this assay (P20309 whole entry): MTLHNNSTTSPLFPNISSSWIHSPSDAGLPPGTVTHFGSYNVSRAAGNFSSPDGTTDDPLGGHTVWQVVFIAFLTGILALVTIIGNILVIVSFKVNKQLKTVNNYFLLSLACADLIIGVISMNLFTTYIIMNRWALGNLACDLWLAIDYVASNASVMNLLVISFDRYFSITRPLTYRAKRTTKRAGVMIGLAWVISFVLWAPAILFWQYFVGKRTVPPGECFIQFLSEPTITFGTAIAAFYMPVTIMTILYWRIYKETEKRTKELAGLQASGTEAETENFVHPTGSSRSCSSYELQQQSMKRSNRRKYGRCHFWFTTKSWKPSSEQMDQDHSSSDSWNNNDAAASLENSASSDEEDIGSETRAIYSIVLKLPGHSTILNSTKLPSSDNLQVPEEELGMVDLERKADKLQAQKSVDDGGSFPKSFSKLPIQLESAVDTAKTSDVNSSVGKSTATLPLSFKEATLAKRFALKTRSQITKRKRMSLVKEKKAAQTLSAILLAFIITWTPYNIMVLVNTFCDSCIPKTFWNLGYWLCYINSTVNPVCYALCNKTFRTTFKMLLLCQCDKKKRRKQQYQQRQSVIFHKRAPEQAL

[8] = biological target: T6, Muscarinic acetylcholine receptor M4 (Homo sapiens, UniProt P08173); experiment: Agonist activity at M4 receptor; format: functional
T6 sequence (P08173 whole entry): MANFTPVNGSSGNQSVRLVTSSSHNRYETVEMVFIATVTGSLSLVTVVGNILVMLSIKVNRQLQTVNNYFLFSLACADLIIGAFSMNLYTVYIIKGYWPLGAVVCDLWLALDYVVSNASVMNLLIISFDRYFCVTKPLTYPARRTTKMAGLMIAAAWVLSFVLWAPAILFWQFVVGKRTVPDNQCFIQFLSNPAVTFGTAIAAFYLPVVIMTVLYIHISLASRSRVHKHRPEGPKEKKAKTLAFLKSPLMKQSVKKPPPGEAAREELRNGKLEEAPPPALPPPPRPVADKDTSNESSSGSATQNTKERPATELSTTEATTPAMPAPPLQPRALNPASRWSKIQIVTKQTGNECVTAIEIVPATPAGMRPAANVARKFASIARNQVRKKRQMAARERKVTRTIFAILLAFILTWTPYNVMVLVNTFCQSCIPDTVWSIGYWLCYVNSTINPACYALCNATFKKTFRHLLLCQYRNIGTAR

[9] = biological target: T5, Muscarinic acetylcholine receptor M3; experiment: Orthosteric binding affinity to M3 receptor at 10 uM by radioligand binding assay
Procedure, shortened: (§1)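 Radioligand binding panel of 68 GPCRs, ion channels and transporters (Lead Profile screen, run externally), compound tested at 10 μM; read-out as percent activity at each target.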
Target sequence in this assay (P20309 whole entry, looked up): as the sequence (P20309 whole entry) above

[10] = biological target: T2, Muscarinic acetylcholine receptor M1 (Rattus norvegicus); experiment: Orthosteric binding affinity to rat M1 receptor at 10 uM by radioligand binding assay; procedure, shortened: as §1
[11] = biological target: T7, Muscarinic acetylcholine receptor M2 (Homo sapiens) (UniProt P08172); experiment: Orthosteric binding affinity to M2 receptor at 10 uM by radioligand binding assay; procedure, shortened: as §1
T7 sequence (whole entry): T4 sequence (P08172 whole entry)

[12] = Binding affinity to Sodium channel site 2 at 10 uM by radioligand binding assay; procedure, shortened: as §1
[13] = biological target: T8, Muscarinic acetylcholine receptor M4 (Homo sapiens) (UniProt P08173); experiment: Orthosteric binding affinity to M4 receptor at 10 uM by radioligand binding assay; procedure, shortened: as §1
T8 sequence (whole entry): T6 sequence (P08173 whole entry)

[14] = biological target: Sodium-dependent dopamine transporter (Homo sapiens) (UniProt Q01959); experiment: Binding affinity to DAT at 10 uM by radioligand binding assay; procedure, shortened: as §1
[15] = biological target: T9, Muscarinic acetylcholine receptor M5 (Homo sapiens) (UniProt P08912); experiment: Orthosteric binding affinity to M5 receptor at 10 uM by radioligand binding assay; procedure, shortened: as §1
T9 sequence (whole entry): T3 sequence (P08912 whole entry)

Sodium-dependent dopamine transporter (Homo sapiens), sequence (Q01959 whole entry): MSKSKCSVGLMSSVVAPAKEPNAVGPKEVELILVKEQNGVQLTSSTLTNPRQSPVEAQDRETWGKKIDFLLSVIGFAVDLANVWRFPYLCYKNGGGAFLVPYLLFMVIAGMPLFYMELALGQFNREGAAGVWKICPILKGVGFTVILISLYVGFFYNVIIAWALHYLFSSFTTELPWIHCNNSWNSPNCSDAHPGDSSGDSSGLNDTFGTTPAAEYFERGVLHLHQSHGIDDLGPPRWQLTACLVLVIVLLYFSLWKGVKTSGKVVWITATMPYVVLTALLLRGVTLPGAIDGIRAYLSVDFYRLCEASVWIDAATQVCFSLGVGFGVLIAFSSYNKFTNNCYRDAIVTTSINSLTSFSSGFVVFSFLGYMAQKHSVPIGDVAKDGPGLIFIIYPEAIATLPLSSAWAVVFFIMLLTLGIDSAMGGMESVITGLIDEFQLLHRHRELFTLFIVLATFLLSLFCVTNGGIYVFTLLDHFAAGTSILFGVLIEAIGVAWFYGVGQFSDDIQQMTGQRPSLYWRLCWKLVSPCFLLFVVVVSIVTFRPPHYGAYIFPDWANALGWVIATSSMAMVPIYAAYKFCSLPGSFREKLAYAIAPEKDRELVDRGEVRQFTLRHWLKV

Row | SMILES | EC50 [1] | Activity [2] | further results
1 | COc1ccccc1Cn1cc(S(=O)(=O)CC(=O)Nc2cc(C)on2)c2ccccc21 | > 10 µM | – | –
2 | Cc1cc(NC(=O)CS(=O)(=O)c2cn(Cc3cccc(Cl)c3F)c3ccccc23)no1 | – | 56% | –
3 | Cc1cc(NC(=O)CS(=O)(=O)c2cn(Cc3cc(Br)cc(Br)c3)c3ccccc23)no1 | > 10 µM | – | –
4 | Cc1cc(NC(=O)CS(=O)(=O)c2cn(Cc3ccc(OC(F)(F)F)cc3)c3ccccc23)no1 | > 10 µM | – | –
5 | Cc1cc(NC(=O)CS(=O)(=O)c2cn(Cc3ccc(F)c(Cl)c3)c3ccccc23)no1 | > 10 µM | – | –
6 | Cc1cc(NC(=O)CS(=O)(=O)c2cn(Cc3ccccc3F)c3ccccc23)no1 | > 10 µM | – | –
7 | COc1ccc(Cn2cc(S(=O)(=O)CC(=O)Nc3cc(C)on3)c3ccccc32)cc1 | > 10 µM | – | –
8 | Cn1cc(-c2ccc(CN3C(=O)C(=O)c4ccccc43)c(F)c2)cn1 | – | – | Kp at 1 h [3]: 0.1
9 | Cc1cc(NC(=O)CS(=O)(=O)c2cn(Cc3cccc(Br)c3F)c3ccccc23)no1 | > 10 µM | – | –
10 | Cc1cc(NC(=O)CS(=O)(=O)c2cn(Cc3cccc(Br)c3)c3cc(F)cc(F)c23)no1 | – | 103% | –
11 | Cc1cc(NC(=O)CS(=O)(=O)c2cn(Cc3ccc(F)cc3F)c3ccccc23)no1 | > 10 µM | – | –
12 | Cc1cc(NC(=O)CS(=O)(=O)c2cn(Cc3ccc(C(F)(F)F)cc3)c3ccccc23)no1 | > 10 µM | – | –
13 | Cc1cc(NC(=O)CS(=O)(=O)c2cn(Cc3ccc(F)cc3Br)c3ccccc23)no1 | > 10 µM | – | –
14 | Cc1cc(NC(=O)CS(=O)(=O)c2cn(Cc3cccc(-c4cn[nH]c4)c3)c3cc(F)cc(F)c23)no1 | – | 102% | fold change (FC) [4]: 98
15 | Cc1cc(NC(=O)CS(=O)(=O)c2cn(Cc3ccccc3Cl)c3ccccc23)no1 | 9.71 µM | – | EC50 [5]: > 30 µM; EC50 [6]: > 30 µM; EC50 [7]: > 30 µM; EC50 [8]: > 30 µM
16 | Cc1cc(NC(=O)CS(=O)(=O)c2cn(Cc3cc(Br)ccc3F)c3ccccc23)no1 | – | 84% | Activity [9]: inactive; Activity [10]: inactive; Activity [11]: inactive; Kp at 1 h [3]: 0.32; Activity [12]: 83%; Activity [13]: inactive; Activity [14]: 83%; fold change (FC) [4]: 49; Activity [15]: inactive

Now from value to compound, other results behind:

Row | EC50 [1] | Activity [2] | SMILES | further results
17 | > 10 µM | – | Cc1cc(NC(=O)CS(=O)(=O)c2cn(Cc3cccc(C#N)c3)c3ccccc23)no1 | –
18 | > 10 µM | – | Cc1cc(NC(=O)CS(=O)(=O)c2cn(Cc3ccc(F)c(-c4cn[nH]c4)c3)c3ccccc23)no1 | –
19 | – | 79% | COc1cccc(Cn2cc(S(=O)(=O)CC(=O)Nc3cc(C)on3)c3ccccc32)c1 | –
20 | – | 96% | Cc1cc(NC(=O)CS(=O)(=O)c2cn(Cc3cccc(Cl)c3)c3ccccc23)no1 | –
21 | > 10 µM | – | Cc1cc(NC(=O)CS(=O)(=O)c2cn(Cc3cccc(-c4ccccc4)c3)c3ccccc23)no1 | –
22 | > 10 µM | – | Cc1cc(NC(=O)CS(=O)(=O)c2cn(Cc3ccc(Cl)c(Cl)c3)c3ccccc23)no1 | –
23 | 4.4 µM | 103% | Cc1cc(NC(=O)CS(=O)(=O)c2cn(Cc3cccc(-c4cn[nH]c4)c3F)c3ccccc23)no1 | –
24 | – | 91% | Cc1cc(NC(=O)CS(=O)(=O)c2cn(Cc3cccc(Br)c3)c3ccccc23)no1 | –
25 | 3.07 µM | 96% | Cc1cc(NC(=O)CS(=O)(=O)c2cn(Cc3cc(-c4cn[nH]c4)ccc3F)c3ccccc23)no1 | –
26 | – | 90% | Cc1cc(NC(=O)CS(=O)(=O)c2cn(Cc3cccc(-c4cn[nH]c4)c3)c3ccccc23)no1 | –
27 | > 10 µM | – | Cc1cc(NC(=O)CS(=O)(=O)c2cn(Cc3cccc(-c4ccc(N5CCOCC5)nc4)c3)c3ccccc23)no1 | –
28 | > 10 µM | – | Cc1cc(NC(=O)CS(=O)(=O)c2cn(Cc3cccc(-c4ccc(N5CCCC5)nc4)c3)c3ccccc23)no1 | –
29 | 3.21 µM | 102% | Cc1cc(NC(=O)CS(=O)(=O)c2cn(Cc3cccc(-c4cnn(C)c4)c3)c3ccccc23)no1 | –
30 | > 10 µM | – | Cc1cc(NC(=O)CS(=O)(=O)c2cn(Cc3ccc(Cl)cc3)c3ccccc23)no1 | –
31 | > 10 µM | – | Cc1cc(NC(=O)CS(=O)(=O)c2cn(Cc3ccc(F)c(Br)c3)c3ccccc23)no1 | –
32 | > 10 µM | – | CCC(C)n1cc(-c2cccc(Cn3cc(S(=O)(=O)CC(=O)Nc4cc(C)on4)c4ccccc43)c2)cn1 (configuration not stated) | –
33 | > 10 µM | – | Cc1cc(NC(=O)CS(=O)(=O)c2cn(Cc3cccc(-c4ccc(N5CCNCC5)nc4)c3)c3ccccc23)no1 | –
34 | > 10 µM | – | Cc1cc(NC(=O)CS(=O)(=O)c2cn(Cc3cccc(-c4ccc(Cl)nc4)c3)c3ccccc23)no1 | –
35 | > 10 µM | – | Cc1cc(NC(=O)CS(=O)(=O)c2cn(Cc3cccc(C(F)(F)F)c3)c3ccccc23)no1 | –

Reference: ChEMBL document CHEMBL1772947, “Discovery and optimization of a novel, selective and brain penetrant M1 positive allosteric modulator (PAM): the development of ML169, an MLPCN probe” (Bioorg Med Chem Lett, 2011)
